Bioassay records: PubChem, several laboratories
hERG rescue – shields human hERG channel from block by proarrhythmic agents; hit rate 0.51% among 310,000; AID 1511; activation (rescue from dofetilide block), less the hit threshold, % at 10 µM; CHO-hERG, FluxOR thallium flux, dofetilide IC70 present;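 active = activation above the mean of controls blocked by dofetilide plus 5 SD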;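 note: thallium influx through hERG after potassium depolarization seen as dye fluorescence rise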
Target sequence (Q12809 whole entry, looked up): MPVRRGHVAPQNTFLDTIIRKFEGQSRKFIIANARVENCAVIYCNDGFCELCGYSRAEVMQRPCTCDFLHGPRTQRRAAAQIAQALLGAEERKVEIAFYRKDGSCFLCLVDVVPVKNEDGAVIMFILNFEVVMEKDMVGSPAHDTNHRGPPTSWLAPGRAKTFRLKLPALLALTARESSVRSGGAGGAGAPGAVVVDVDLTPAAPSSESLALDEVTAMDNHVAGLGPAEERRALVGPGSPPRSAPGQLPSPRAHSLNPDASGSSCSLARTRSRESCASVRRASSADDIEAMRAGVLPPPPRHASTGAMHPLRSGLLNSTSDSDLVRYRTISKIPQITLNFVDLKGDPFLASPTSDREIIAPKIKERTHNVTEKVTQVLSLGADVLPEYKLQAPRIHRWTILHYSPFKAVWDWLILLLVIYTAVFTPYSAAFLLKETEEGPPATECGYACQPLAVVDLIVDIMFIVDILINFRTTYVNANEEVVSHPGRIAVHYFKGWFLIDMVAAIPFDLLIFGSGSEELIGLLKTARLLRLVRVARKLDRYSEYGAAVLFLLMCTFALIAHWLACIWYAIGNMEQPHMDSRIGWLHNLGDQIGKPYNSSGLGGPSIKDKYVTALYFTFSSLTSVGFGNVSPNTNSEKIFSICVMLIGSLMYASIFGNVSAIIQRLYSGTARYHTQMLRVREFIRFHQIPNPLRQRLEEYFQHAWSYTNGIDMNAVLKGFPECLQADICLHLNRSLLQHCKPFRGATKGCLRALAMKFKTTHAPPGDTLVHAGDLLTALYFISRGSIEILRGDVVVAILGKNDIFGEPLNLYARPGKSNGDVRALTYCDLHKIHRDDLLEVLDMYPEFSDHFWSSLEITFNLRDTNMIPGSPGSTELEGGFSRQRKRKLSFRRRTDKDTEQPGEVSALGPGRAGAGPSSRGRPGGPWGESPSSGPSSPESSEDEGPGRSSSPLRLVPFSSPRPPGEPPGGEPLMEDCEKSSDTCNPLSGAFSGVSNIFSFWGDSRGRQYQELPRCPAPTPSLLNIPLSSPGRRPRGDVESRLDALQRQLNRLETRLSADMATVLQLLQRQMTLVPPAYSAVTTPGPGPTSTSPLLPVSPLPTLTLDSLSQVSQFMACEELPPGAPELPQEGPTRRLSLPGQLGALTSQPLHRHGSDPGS
KCNK3 inh – human KCNK3 channel inhibition, primary screen; B-score at 10 µM; CHO-KCNK3 thallium flux, FluxOR fluorescence; stronger effect = lower value; O14649; hit rate 0.84% among 340,000;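 active = B-score under library mean minus 4 SD, starting fluorescence ratio at most library mean plus 5 SD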;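 note: more negative B-score means stronger inhibition of thallium flux through KCNK3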
KCNQ1 inh – human KCNQ1 channel inhibition | P51787 | CHO-K1 KCNQ1, FluxOR thallium flux fluorescence; stronger effect = higher value | B-score at 10 µM | hit rate 1.3% among 310,000;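 active = compounds whose thallium flux B-score, printed positive for inhibition, exceeds three library SD while starting fluorescence stays within three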;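 note: channel opened by potassium depolarization with thallium stimulus after 20 min compound exposure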
Cl transport mod – modulators of human KCC2 chloride dependent transport. Q9H2X9. KCC2 cells, thallium flux FluoZin-2 fluorescence. B-score of Tl+ flux slope (higher = more flux/activation; lower = inhibition) at 10 µM. hit rate 2.2% among 190,000;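 active = thallium flux slope and its plate-corrected score both differing from the plate sample mean at a set confidence after two filtering rounds, in either direction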;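 note: slope of fluorescence scaled to starting intensity during 10 to 20 s after thallium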
KCNQ1 pot – potentiates or activates the human KCNQ1 potassium channel. P51787. CHO-K1 KCNQ1, thallium flux FluxOR fluorescence; stronger effect = higher value. B-score at 10 µM. hit rate 0.35% among 310,000;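 active = fluorescence ratio B-score, a plate-corrected score, at least three library SD, with initial intensity B-score within 5 SD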
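Schedule – 37 °C overnight plating, 90-min dark dye load, 20-min compound pretreatment · System – stable KCNQ1 CHO-K1 line · Probe or stimulus – thallium- and potassium-containing depolarizing buffer · Measured by – kinetic FluxOR fluorescence, 10 s baseline plus 110 s post-stimulus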
KCNK9 block – blocks the human KCNK9 two-pore domain potassium channel | HEK293 KCNK9, FluxOR thallium flux fluorescence; stronger effect = lower value | B-score at 10 µM | hit rate 1.2% among 310,000 | AID 488922 | Q9NPC2;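 active = ratio B-score over 3 SD below the library mean, with starting fluorescence within 5 SD of its mean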;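 note: negative B-score means less thallium flux so channel inhibition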
* = called active by the depositor; i = inactive; · = no result given. In the library only some 4.1% were active in any assay of this set; here they are far more common.

SMILES | hERG rescue | KCNK3 inh | KCNQ1 inh | Cl transport mod | KCNQ1 pot | KCNK9 block
N#C/C(=C(/O)CCl)c1nc2c(s1)CCc1ccccc1-2 | -16 | i | 6* | · | i | i
Cc1ccccc1CN(C)CC(=O)Nc1ccccc1Oc1ccccc1 | -14 | i | i | -0.47 | i | -7.5*
O=C(O)c1ccc(CSc2nc3ccc(NC(=O)c4ccccc4C(=O)O)cc3s2)cc1 | -3 | i | i | 0.63 | i | i
O=c1[nH]nc(-c2ccc(F)cc2)cc1Cc1ccccn1 | -2 | i | i | 0.58 | i | i
COCCNc1c2c(nc3c(-c4ccccc4)c(C)nn13)CCC2 | -15 | i | i | 0.023 | i | i
CCc1ccc(NC(=O)C2=CC(c3ccc(OC)cc3)=NS(=O)(=O)N2C)cc1 | -11 | i | i | · | i | -7.6*
COc1ccc(N2CCN(C(=O)CN(C3CCCCC3)S(C)(=O)=O)CC2)cc1 | 32* | i | i | 0.13 | i | i
COc1ccc(OC)c(/C=C2\SC(N3CCCC(C)C3)=NC2=O)c1 (centres undefined) | -13 | i | 7* | · | i | i
CCOC(=O)c1sc(NC(=O)c2ccc(OC(C)=O)cc2)nc1C | -5 | i | i | -0.21 | 13* | i
Cn1c(-c2ccc3c(c2)OCO3)cnc1NCc1ccc(Cl)cc1 | -16 | i | 11* | · | i | i
CC(=O)N/C(=C/c1ccc2c(c1)OCO2)C(=O)O | -8 | i | i | · | 9* | i
CCCc1cc2c(-c3ccccc3)cc(=O)oc2cc1OCc1ccc(C(=O)O)o1 | -13 | i | i | -3.3 | 9* | i
O=C(COC(=O)COc1ccccc1Cl)Nc1ccccc1OC(F)F | 4.9* | i | i | -0.74 | i | i
CN(C)Cc1nc2ccccc2c(=O)n1Cc1nc(-c2cccc([N+](=O)[O-])c2)cs1 | -13 | i | i | -0.17 | i | -7.6*
O=C(NC(=S)N1CCCCC1)C12CC3CC(CC(C3)C1)C2 | -13 | i | i | 35* | i | i
CC1=CC(C)(C)n2c(O)c(N=NC(N)=S)c3cccc1c32 | -8 | i | i | 5.9* | i | i
CCOc1cc(N2CCOCC2)c(OCC)cc1NC(=O)Cn1nc(C)c([N+](=O)[O-])c1C | 8.3* | i | i | · | i | i
COC(=O)C1=C(C)Nc2nnnn2C1c1ccc(Cl)cc1Cl (centres undefined) | -5 | i | i | -1.1 | 18* | i
COc1ccc(CN2CCN(CC3CC3)CC2CCO)c(C)c1C (centres undefined) | -6 | i | i | · | i | i
COc1ccc(/C=C2\SC(N3CCCCC3)=NC2=O)cc1OC | -4 | i | i | · | i | i
O=C1C(Cl)=C(N2CCCCC2)C(=O)C(Cl)=C1c1cnc(N2CCCCC2)s1 | -3 | i | 7* | 0.23 | i | i
COc1cccc(OC)c1C1=NC(C)(C)CO1 | -4 | i | i | -1.1 | i | i
COc1ccc(/C=C/c2nc(N)nc(-c3ccccc3O)n2)cc1OC | -12 | i | i | 0.64 | i | i
O=C(CCc1ccccc1)NCCS(=O)(=O)N1CCN(c2ccccc2)CC1 | -5 | i | i | · | i | i
O=C(Nc1ccc(C(=O)O)cc1)/C(=C\c1ccc2c(c1)OCO2)NC(=O)c1ccc(Br)cc1 | -5 | i | i | -0.0016 | 10* | i
SMILES | hERG rescue | KCNK3 inh | KCNQ1 inh | Cl transport mod | KCNQ1 pot | KCNK9 block
Cc1cccc(CCNC(=O)C2CCCN(c3cnccn3)C2)c1 (centres undefined) | -8 | i | i | · | i | i
Cc1ccc(/C=N\NC(=O)c2cc([N+](=O)[O-])cc([N+](=O)[O-])c2)o1 | -14 | i | i | 4.7* | i | i
COc1ccc(C(=O)N2CCCC2(C#N)c2ccccc2)cc1[N+](=O)[O-] (centres undefined) | -7 | i | i | · | i | i
Cc1cc(C)c(Nc2ncccc2C(=O)O)c(C)c1 | 5.8* | i | i | -0.003 | i | i
COc1c(OC)c(O)c2c(=O)cc(-c3c(O)cccc3O)oc2c1OC | -9 | i | i | 0.027 | i | i
CCCOC(=O)/C(C(N)=NCc1ccccc1)=C(\O)OCCC | -8 | i | i | -2.4 | i | -6.6*
COCCNC(=O)COC(=O)c1ccc(OCC(=O)Nc2ccccc2OC)c(OC)c1 | -11 | i | i | -0.05 | i | i
CCc1ccc(NC(=O)C(C)OC(=O)Cc2cc(OC)c(OC)c(OC)c2)cc1 (centres undefined) | · | -11* | · | · | · | ·
CC12CCC(C/C1=N\N=C1\NC(=O)/C(=C\c3ccc(Cl)cc3)S1)C2(C)C (centres undefined) | 7.0* | i | i | -0.09 | 21* | i
CCOCC(=O)OCC(=O)Nc1cc(OC)c([N+](=O)[O-])cc1C | 4.9* | i | i | -0.053 | i | i
COc1ccc(CNCCc2ccc(Cl)cc2)cc1OCc1ccccc1 | -41 | -9.5* | 10* | 0.56 | i | i
CC(C)c1nnc(NC(=O)C2CCCN2C(=O)Nc2ccc(F)cc2)s1 (centres undefined) | -6 | i | i | · | i | i
CCc1ccccc1Nc1cc(C(=O)NCc2ccccn2)c2ccccc2n1 | -9 | i | i | -0.39 | i | -8*
O=C(COC(=O)C1CCN(S(=O)(=O)c2cccs2)CC1)NCc1ccccc1 | -6 | i | i | -0.95 | i | i
CCOC(=O)c1ccc(-c2ccc(C3Nc4ccccc4C(=O)N3O)o2)cc1 (centres undefined) | -19 | i | i | 7.1* | i | i
COc1ccccc1-n1c(=S)sc2c(=O)n(Cc3ccco3)c(SC)nc21 | -13 | i | 9* | -2.3 | i | i
CCC(C)c1nc2c(c(N3CCC3=O)c1-c1ccccc1)CCCC2 (centres undefined) | -9 | i | i | · | i | i
CCOC(=O)c1oc2ccc(S(=O)(=O)n3nc(-c4ccc(OC)cc4)cc3N)cc2c1C | -6 | i | i | 0.0054 | 9* | i
COc1ccccc1CNc1ccc(CNc2ncn[nH]2)cc1 | -5 | i | i | 0.63 | i | i
COc1ccc(N2CCN(C(=S)NC(=O)c3cccs3)CC2)c([N+](=O)[O-])c1 | -7 | i | i | 90* | 13* | i
